These results are taken from ChEMBL document CHEMBL2163279, “Discovery of novel small molecule inhibitors of dengue viral NS2B-NS3 protease using virtual screening and scaffold hopping” (J Med Chem, 2012).

Some results are limits rather than exact numbers.

Data set [1] deals with dengue virus type 2. Briefly: Inhibition of Dengue virus 2 NS2B-NS3 protease at 100 uM preincubated for 15 mins before Dabcyl- Lys-Gln-Arg-Arg-Gly-Arg-Ile-Glu-Edans substrate addition by fluorimetric assay.
A short description of data set [2]: (§1) Inhibition of Dengue virus 2 NS2B-NS3 protease preincubated for 15 mins before Dabcyl- Lys-Gln-Arg-Arg-Gly-Arg-Ile-Glu-Edans substrate addition by fluorimetric assay. Also on record: species or system dengue virus type 2.
The nature of data set [3]: Selectivity index, ratio of CC50 for BHK cells to IC50 for Dengue virus 2 infected in BHK-D2RepT cells. It counts as functional. A digest of the protocol: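 Selectivity index = CC50 / IC50. CC50 is from the 48 h MTT assay in nontransfected BHK cells; IC50 is from the 48 h luciferase read in BHK-D2RepT replicon cells, 96-well format.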
Data set [4] in a line: Cytotoxicity against BHK cells incubated for 48 hrs by MTT assay. It counts as cell-based, Mesocricetus auratus. Particulars: hamster. A digest of the protocol: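 Nontransfected BHK cells, about 5×10⁴ per well, were treated the next day with various compound concentrations for 48 h. Viability was measured by MTT. CC50 is the concentration giving 50% of control cell number; mean of three independent experiments.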

For data set [5], the system named is dengue virus type 2. Description: Antiviral activity against Dengue virus 2 infected in BHK-D2RepT cells assessed as reduction in viral replication incubated for 48 hrs by luciferase reporter replicon-based assay. It counts as functional, organism-based. A digest of the protocol:
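Cells used were BHK-D2RepT: BHK carrying a DENV-2 (New Guinea C) firefly-luciferase replicon, maintained in DMEM/10% FBS/200 μg/mL G418. Seeded at 5×10⁴ cells/well for 24 h, then exposed to compound for 48 h (DMSO <0.2%). Medium was replaced before the Bright-Glo luciferase read. Triplicate wells with six control wells. IC50 is the concentration giving 50% of control luciferase signal; mean of three independent experiments.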
Background: Reporter assays use an easily measured gene product as a stand-in for the process of interest.

The subject of data set [6] is dengue virus type 2. Described as §1.
The test system of data set [7] is dengue virus type 2. Briefly: Inhibition of Dengue virus 2 NS2B-NS3 protease at 50 uM preincubated for 15 mins before substrate addition.
The subject of data set [8] is dengue virus type 2. Description: Inhibition of Dengue virus 2 NS2B-NS3 protease at 25 uM preincubated for 15 mins before substrate addition.
The test system of data set [9] is dengue virus type 2. Briefly: Inhibition of Dengue virus 2 NS2B-NS3 protease at 12.5 uM preincubated for 15 mins before substrate addition.

Consider `O=C(NCCCc1ccccc1)c1cc(/C=N/Nc2cccc(Br)c2)nc2ccccc12`, for which the inhibition (in general, the drop in the measured response relative to a control, in per cent) in the data set with dengue virus type 2 [1] came out at 24.2%. Further, in [2], the IC50 (usually the concentration at which inhibition is half-maximal) was more than 100 µM.

In turn, `CCOC(=O)c1cc(/C=N\NC(N)=S)c(O)c(/C=N\NC(N)=S)c1` yielded an inhibition in the data set on dengue virus type 2 [1] of 24.4%. This compound also gave an IC50 in data set [2] of more than 100 µM.

Take `O=C(N/N=C\CCc1ccccc1)c1cc(/C=N/Nc2cccc(C(F)(F)F)c2)nc2ccccc12`: in the data set with dengue virus type 2 [1], the inhibition amounted to 20.9%. The compound further registered an IC50 in data set [2] of more than 100 µM.

In the data set with dengue virus type 2 [1], `CCOC(=O)c1cc(/C=N/N2C(=O)c3ccccc3C2=O)c(O)c(/C=N/N2C(=O)c3ccccc3C2=O)c1` returned an inhibition of 28%. The same compound returned an IC50 in data set [2] of more than 100 µM.

In the case of `O=C(O)c1cccc(N/N=C/c2cc(C(=O)NCCCCc3ccccc3)c3ccccc3n2)c1`, the “Ratio CC50/IC50” value in [3] came to 4.5. Further, the CC50 (in general, the concentration giving 50% cytotoxicity) at 48 h in [4] was found to be 49.7 µM. For the same compound, the half-maximal inhibitory concentration (IC50) in the data set on dengue virus type 2 [5] came out at 11 µM; in data set [2], 35.3 µM.

Turning to `CCOC(=O)c1cc(/C=N/Nc2nc3ccccc3[nH]2)c(O)c(/C=N/Nc2nc3ccccc3[nH]2)c1`, the “Ratio CC50/IC50” value in data set [3] is listed as 0.4. In addition, the CC50 at 48 h in data set [4] is 12.6 µM. In addition, the IC50 with dengue virus type 2 [5] was 35.9 µM; in data set [2], 13.1 µM. The inhibition entry with dengue virus type 2 [6] was “Dose-dependent effect”.

In the data set on dengue virus type 2 [1], `NS(=O)(=O)c1ccc(N/N=C/c2cc(C(=O)NCCCCc3ccccc3)c3ccccc3n2)cc1` returned an inhibition of 29.4%. Moreover, the concentration for half-maximal inhibition (IC50) in data set [2] was more than 100 µM.

For the compound `O=C(N/N=C\CCc1ccccc1)c1cc(/C=N/Nc2cccc(Br)c2)nc2ccccc12`, in [2], the IC50 amounted to 19.9 µM.

In data set [2], `CCOC(=O)c1cc(/C=N/Nc2ccc([N+](=O)[O-])cc2)c(O)c(/C=N/Nc2ccc([N+](=O)[O-])cc2)c1` came in with a concentration for half-maximal inhibition (IC50) of 14.6 µM.

Compound `COc1ccc(-c2csc(N3N=C(c4ccc([N+](=O)[O-])cc4)/C(=N\Nc4ccc(C(N)=O)cc4)C3=O)n2)cc1` yielded an IC50 in data set [2] of 220 µM.

With `O=C(N/N=C\Cc1ccccc1)c1cc(/C=N/Nc2cccc(Br)c2)nc2ccccc12`, the “Ratio CC50/IC50” value in [3] is listed as more than 4.1. In data set [4], this compound displayed a cytotoxic concentration (CC50) at 48 h of more than 100 µM. Further, the results for the half-maximal inhibitory concentration (IC50) (in the data set on dengue virus type 2 [5]; in data set [2]) were 24.7 µM and 9.45 µM, respectively.

Turning to `O=C(N/N=C\Cc1ccccc1)c1cc(/C=N/Nc2cccc(Cl)c2)nc2ccccc12`, the “Ratio CC50/IC50” value in [3] is 0.3. The compound also had a CC50 at 48 h in data set [4] of 19.7 µM. Moreover, the half-inhibitory concentration (IC50) worked out at 61.3 µM with dengue virus type 2 [5] and 28.1 µM in data set [2].

As to `O=C(N/N=C\C=C\c1ccccc1)c1cc(/C=N/Nc2cccc(C(F)(F)F)c2)nc2ccccc12`, the inhibition with dengue virus type 2 [1] came to 27.4%. In addition, the 50% inhibitory concentration (IC50) in [2] was more than 100 µM.

As for `CCOC(=O)c1cc(/C=N/NC(=O)Nc2ccccc2)c(O)c(/C=N/NC(=O)Nc2ccccc2)c1`, in the data set with dengue virus type 2 [1], the inhibition turned out to be 44.1%. The compound also came in with an IC50 in data set [2] of more than 100 µM.

On to `O=C(CCCC(=O)/C(=C\c1ccc2c(c1)OCO2)CC(=O)c1ccccc1)OCCCl`, for which the 50% inhibitory concentration (IC50) in data set [2] came out at 242 µM.

`O=C(N/N=C/CCc1ccccc1)c1cc(/C=N/Nc2cccc(Cl)c2)nc2ccccc12`: the IC50 in data set [2] was found to be 29 µM.

Compound `NS(=O)(=O)c1ccc(N/N=C/c2cc(C(=O)N/N=C\C=C\c3ccccc3)c3ccccc3n2)cc1` came in with a half-maximal inhibitory concentration (IC50) in data set [2] of 7.46 µM. The inhibition result in the data set with dengue virus type 2 [6] is “Dose-dependent effect”; in the data set on dengue virus type 2 [7] it was 63.3%; with dengue virus type 2 [8], 37.1%; in the data set on dengue virus type 2 [9] it was 21.4%.

Regarding `O=C(N/N=C\C=C\c1ccccc1)c1cc(/C=N/Nc2cccc([N+](=O)[O-])c2)nc2ccccc12`, the “Ratio CC50/IC50” value in data set [3] is listed as 0.3. The compound further displayed a CC50 at 48 h in [4] of 25 µM. Besides, the concentration for half-maximal inhibition (IC50) came to 74.9 µM in the data set on dengue virus type 2 [5] and 22 µM in data set [2].

On to `O=C(N/N=C\Cc1ccccc1)c1cc(/C=N/Nc2cccc(C(F)(F)F)c2)nc2ccccc12`, for which the “Ratio CC50/IC50” value in data set [3] is on record as 0.2. The half-maximal cytotoxic concentration (CC50) at 48 h in [4] is 16.4 µM. Moreover, the IC50 worked out at 73.4 µM with dengue virus type 2 [5] and 19.8 µM in [2].

Regarding `CCOC(=O)c1cc(/C=N/NC(=O)c2ccc3c(c2)OCO3)c(O)c(/C=N/NC(=O)c2ccc3c(c2)OCO3)c1`, the inhibition in the data set with dengue virus type 2 [1] is 35.4%. In data set [2], this compound registered a half-maximal inhibitory concentration (IC50) of more than 100 µM.

Take `CCOC(=O)c1cc(C)c(O)c(/C=N/Nc2nc3ccccc3[nH]2)c1`: half-maximal inhibition in data set [2] (IC50) required 48.6 µM.

In the case of `NS(=O)(=O)c1ccc(N/N=C/c2cc(C(=O)N/N=C\Cc3ccccc3)c3ccccc3n2)cc1`, the inhibition in the data set with dengue virus type 2 [1] was found to be 31.1%. In addition, the IC50 in data set [2] is more than 100 µM.

In data set [2], `NS(=O)(=O)c1ccc(N/N=C/c2cc(C(=O)N/N=C\CCc3ccccc3)c3ccccc3n2)cc1` gave an IC50 of 36 µM.

The compound `CCOC(=O)c1cc(/C=N/Nc2nc3ccccc3[nH]2)cc(/C=N/Nc2nc3ccccc3[nH]2)c1` came in with an IC50 in [2] of 29.5 µM.

Take `COc1cc(/C=C/C(=O)CC(=O)/C=C/c2ccc(O)c(OC)c2)ccc1O` [CURCUMIN]: the “Ratio CC50/IC50” value in data set [3] is recorded as 3.5. In addition, the midpoint of cytotoxicity in [4], the CC50 at 48 h, lay at 14.8 µM. Moreover, in the data set with dengue virus type 2 [5], the 50% inhibitory concentration (IC50) is 4.2 µM.

As to `CCOC(=O)c1cc(/C=N/Nc2ccc(C(C)C)cc2)c(O)c(/C=N/Nc2ccc(C(C)C)cc2)c1`, the “Ratio CC50/IC50” value in data set [3] amounted to 3.7. The cytotoxic concentration (CC50) at 48 h in [4] was determined as 29.7 µM. The 50% inhibitory concentration (IC50) with dengue virus type 2 [5] is 8 µM; in data set [2] it was 39.5 µM.

In the case of `O=C(N/N=C\C=C\c1ccccc1)c1cc(/C=N/Nc2cccc(Cl)c2)nc2ccccc12`, half-maximal inhibition in [2] (IC50) was put at 14.3 µM.

In the case of `CCNC(=S)N/N=C\c1cc(C(=O)OCC)cc(/C=N\NC(=S)NCC)c1O`, the inhibition in the data set on dengue virus type 2 [1] turned out to be 28.2%. In addition, the concentration for half-maximal inhibition (IC50) in data set [2] is more than 100 µM.

In the case of `COc1c(C)c2c(c(O)c1C/C=C(\C)CCC(=O)O)C(=O)OC2` [MYCOPHENOLIC ACID], in [3], the “Ratio CC50/IC50” value came out at 2.7. Besides, in data set [4], the CC50 at 48 h was 1.9 µM. The IC50 in the data set on dengue virus type 2 [5] came to 0.7 µM.

On to `O=C(O)c1cccc(N/N=C/c2cc(C(=O)NCCCc3ccccc3)c3ccccc3n2)c1`, for which the “Ratio CC50/IC50” value in [3] came out at 2.1. In [4], the CC50 at 48 h was found to be 64.3 µM. The concentration for half-maximal inhibition (IC50) in the data set on dengue virus type 2 [5] turned out to be 30.9 µM; in data set [2] it was 41.2 µM.

In the data set with dengue virus type 2 [1], `O=C(NCCCCc1ccccc1)c1cc(/C=N/Nc2cccc(Br)c2)nc2ccccc12` gave an inhibition of 30.6%. This compound also registered a concentration for half-maximal inhibition (IC50) in [2] of more than 100 µM.

In the data set on dengue virus type 2 [1], `Oc1c(/C=N/Nc2nc3ccccc3[nH]2)cccc1/C=N/Nc1nc2ccccc2[nH]1` gave an inhibition of 31.9%. For the same compound, the IC50 in data set [2] was more than 100 µM.

As for `NS(=O)(=O)c1ccc(N/N=C/c2cc(C(=O)NCCCc3ccccc3)c3ccccc3n2)cc1`, the inhibition in the data set on dengue virus type 2 [1] was determined as 20.6%. In data set [2], this compound yielded an IC50 of more than 100 µM.

In the data set with dengue virus type 2 [1], `O=C(NCCCc1ccccc1)c1cc(/C=N/Nc2cccc(Cl)c2)nc2ccccc12` gave an inhibition of 32.1%. In addition, the IC50 in data set [2] is more than 100 µM.

`NS(=O)(=O)c1ccc(N/N=C/c2cc(C(=O)N/N=C/c3cccc(O)c3)c3ccccc3n2)cc1` returned an IC50 in data set [2] of 7.83 µM.
